Data published in ChEMBL document CHEMBL1151806, “Indolizidine, antiinfective and antiparasitic compounds from Prosopis glandulosa var. glandulosa” (J Nat Prod, 2009).
≈ marks a conversion by molar mass, not a printed value. Calls of active or inactive are those of the source. The rule behind the calls is not given here.

Columns and labels:
[1] = test system: Mycobacterium intracellulare; assay: Antimicrobial activity against Mycobacterium intracellular ATCC 23068 by alamar blue assay; assay type: functional, organism-based
Outline: (§1)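 Samples serially diluted in 20% DMSO/saline, tested in duplicate. Inocula set by OD630: C. albicans RPMI pH 4.5, 1·10^4 CFU/mL; C. neoformans Sabouraud dextrose, 1·10^5; MRSA cation-adjusted Mueller-Hinton pH 7.3, 5·10^5; M. intracellulare 7H9/OADC + 5% Alamar Blue pH 7.3, 2·10^6; A. fumigatus RPMI pH 7.3 + 5% Alamar Blue, 3·10^4. Read at 630 nm or 544ex/590em before and after incubation.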

Staphylococcus aureus [2] = assay: Antimicrobial activity against methicillin-resistant Staphylococcus aureus ATCC 43300 by NCCLS method; assay type: functional, organism-based
Outline: as §1, with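 “3·10^4.” for “3·10^4. Read at 630 nm or 544ex/590em before and after incubation.”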

LLC-PK1 = assay: Cytotoxicity against pig LLC-PK1 cells after 48 hrs by neutral red assay; assay type: cell-based, Sus scrofa; settings: Sus scrofa, LLC-PK1, 48 h; read-out: IC50
Outline: (§2)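 Cells seeded at 25,000/well, incubated 24 h, then exposed to samples for 48 h. Viable cells measured by Neutral Red uptake. IC50 from logarithmic plots of growth inhibition vs concentration. Doxorubicin positive control, DMSO vehicle control.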

KB = assay: Cytotoxicity against human KB cells after 48 hrs by neutral red assay; assay type: functional, cell-based; outline: as §2
SK-MEL = assay: Cytotoxicity against human SK-MEL cells after 48 hrs by neutral red assay; assay type: functional, cell-based; outline: as §2
Vero [3] = assay: Cytotoxicity against african green monkey Vero cells after 48 hrs by neutral red assay; assay type: cell-based, Chlorocebus sabaeus; outline: as §2
SK-OV-3 = assay: Cytotoxicity against human SKOV3 cells after 48 hrs by neutral red assay; assay type: functional, cell-based; settings: SK-OV-3, 48 h; outline: as §2
BT-549 = assay: Cytotoxicity against human BT549 cells after 48 hrs by neutral red assay; assay type: functional, cell-based; settings: BT-549, 48 h; outline: as §2
Plasmodium falciparum [4] = assay: Antimalarial activity after 72 hrs against chloroquine-resistant Plasmodium falciparum W2 by pLDH activity; assay type: functional, organism-based; settings: W2, 72 h
Outline: (§3)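 P. falciparum-infected red cells (2% parasitemia, 2% hematocrit) in RPMI-1640 with 10% human serum and 60 μg/mL amikacin, exposed to serial sample concentrations. Gassed with 90% N2/5% O2/5% CO2, incubated 37 °C for 72 h. Parasite LDH activity read colorimetrically with Malstat reagent.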

Candida albicans [5] = assay: Antimicrobial activity against Candida albicans ATCC 90028 by NCCLS method; assay type: functional, organism-based
Outline: as §1, with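 “3·10^4.” for “3·10^4. Read at 630 nm or 544ex/590em before and after incubation.”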

Vero [6] = assay: Cytotoxicity against african green monkey Vero cells; assay type: cell-based; settings: Chlorocebus sabaeus; outline: as §2
Cryptococcus neoformans [7] = assay: Antimicrobial activity against Cryptococcus neoformans ATCC 90113 by NCCLS method; assay type: functional, organism-based
Outline: as §1, with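 “3·10^4.” for “3·10^4. Read at 630 nm or 544ex/590em before and after incubation.”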

[8] = Selectivity index, IC50 for african green monkey (Cercopithecus aethiops) Vero cells to IC50 for […]; assay type: functional
Outline: (§4)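 Selectivity index = IC50 against VERO cells divided by IC50 against P. falciparum (D6 or W2, respectively), each from the corresponding in-house assay.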

Leishmania donovani = assay: Antileishmanial activity against Leishmania donovani promastigotes after 48 hrs by alamar blue assay; assay type: functional, organism-based
[9] = Selectivity index, IC50 for african green monkey (Cercopithecus aethiops) Vero cells to IC50 for chloroquine-sensitive Plasmodium falciparum D6; assay type: functional; outline: as §4
Aspergillus fumigatus [10] = assay: Antimicrobial activity against Aspergillus fumigatus ATCC 90906 by alamar blue assay; assay type: functional, organism-based
Outline: as §1, with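 “3·10^4.” for “3·10^4. Read at 630 nm or 544ex/590em before and after incubation.”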

Plasmodium falciparum [11] = assay: Antimalarial activity after 72 hrs against […] Plasmodium falciparum D6 by pLDH activity; assay type: functional, organism-based; settings: D6, 72 h; outline: as §3
Candida albicans [12] = assay: Antimicrobial activity against Candida albicans ATCC 90028 by NCCLS method in presence of 5% human serum; assay type: functional, organism-based
Aspergillus fumigatus [13] = assay: Antimicrobial activity against Aspergillus fumigatus ATCC 90906 by alamar blue assay in presence of 5% human serum; assay type: functional, organism-based
Cryptococcus neoformans [14] = assay: Antimicrobial activity against Cryptococcus neoformans ATCC 90113 by NCCLS method in presence of 5% human serum; assay type: functional, organism-based
[15] = test system: Mycobacterium intracellulare; assay: Antimicrobial activity against Mycobacterium intracellular ATCC 23068 by alamar blue assay in presence of 5% human serum; assay type: functional, organism-based
Staphylococcus aureus [16] = assay: Antimicrobial activity against methicillin-resistant Staphylococcus aureus ATCC 43300 by NCCLS method in presence of 5% human serum; assay type: functional, organism-based
Vero [17] = assay: Cytotoxicity against african green monkey Vero cells at 4760 ng/mL; assay type: cell-based, Chlorocebus sabaeus
[18] = Chlorocebus sabaeus, Vero, 48 h, read-out: IC50
[19] = Aspergillus fumigatus, ATCC 90906
[20] = Aspergillus fumigatus, ATCC 90906, read-out: IC50
[21] = Candida albicans, ATCC 90028, read-out: IC50

Structure (SMILES) | MBC [1] | MIC [1] | MBC (Staphylococcus aureus [2]) | IC50 (KB) | IC50 (SK-MEL) | IC50 (Vero [3]; [18]) | IC50 (SK-OV-3) | IC50 (Plasmodium falciparum [4]) | IC50 (Vero [6]) | IC50 [1] | IC50 (Cryptococcus neoformans [7]) | MFC (Cryptococcus neoformans [7]) | Ratio IC50 [8] | IC50 (Staphylococcus aureus [2]) | Ratio IC50 [9] | MFC (Aspergillus fumigatus [10]; [19]) | MIC (Aspergillus fumigatus [10]; [19]) | IC50 (Aspergillus fumigatus [10]; [20]) | IC50 (Plasmodium falciparum [11]) | IC50 (Leishmania donovani) | other results
O=C(O)c1cn(C2CC2)c2cc(N3CCNCC3)c(F)cc2c1=O [CIPROFLOXACIN] | inactive | 0.63 µg/mL (≈ 1.9 µM) | inactive |  |  |  |  |  |  |  |  |  |  |  |  |  |  |  |  |  | MIC (Staphylococcus aureus [2]): 0.3 µg/mL (≈ 0.905 µM)
COc1cccc2c1C(=O)c1c(O)c3c(c(O)c1C2=O)C[C@@](O)(C(=O)CO)C[C@@H]3O[C@H]1C[C@H](N)[C@H](O)[C@H](C)O1 [DOXORUBICIN] |  |  |  | < 0.55 µg/mL | < 0.55 µg/mL | 3.2 µg/mL (≈ 5.89 µM) | < 0.55 µg/mL |  |  |  |  |  |  |  |  |  |  |  |  |  | IC50 (LLC-PK1): < 0.55 µg/mL; IC50 (BT-549): < 0.55 µg/mL
C[C@@H]1N[C@H](CCCCCCCCCCc2cc(CCCCCCCCCC[C@H]3CC[C@@H](O)[C@@H](C)N3)c[n+]3c2CCC3)CC[C@H]1O [ISOPROSOPILOSIDINE] | inactive | 2.5 µg/mL | 20 µg/mL | 7 µg/mL | 3.3 µg/mL |  | 4.5 µg/mL | 0.12 µg/mL | > 23.8 µg/mL | 1.5 µg/mL | 0.55 µg/mL | 1.25 µg/mL | >198 | 0.6 µg/mL | >567 | 10 µg/mL | 10 µg/mL | 6.5 µg/mL |  |  | IC50 (Candida albicans [5]): Not Active; MFC (Candida albicans [5]): inactive; MIC (Candida albicans [5]): inactive; IC50 (LLC-PK1): 21.3 µg/mL; MIC (Cryptococcus neoformans [7]): 1.25 µg/mL; IC50 (Vero [3]; vero): Not Active; IC90 (Leishmania donovani): 2.5 µg/mL; IC50 (BT-549): 6.75 µg/mL
C[C@H]1N[C@@H](CCCCCCCCCCC2=C[C@@H](CCCCCCCCCC[C@@H]3CC[C@H](O)[C@@H](C)N3)[C@@H]3CCCN3C2)CC[C@H]1O [ISOPROSOPILOSINE] |  |  |  | 2.2 µg/mL (≈ 3.49 µM) | < 1.1 µg/mL | 1.8 µg/mL (≈ 2.86 µM) | < 1.1 µg/mL | 0.15 µg/mL (≈ 0.238 µM) | 1.8 µg/mL (≈ 2.86 µM) | 1.5 µg/mL (≈ 2.38 µM) | 0.4 µg/mL (≈ 0.635 µM) | 0.63 µg/mL (≈ 1 µM) | 12 | 1 µg/mL (≈ 1.59 µM) | 22 | 2.5 µg/mL (≈ 3.97 µM) | 0.16 µg/mL (≈ 0.254 µM) | 0.1 µg/mL (≈ 0.159 µM) | 0.083 µg/mL (≈ 0.132 µM) | 0.26 µg/mL (≈ 0.413 µM) | IC50 (Candida albicans [5]): Not Active; MIC (Cryptococcus neoformans [7]): 0.63 µg/mL (≈ 1 µM); MIC (Staphylococcus aureus [2]): 2.5 µg/mL (≈ 3.97 µM); IC50 (BT-549): 2.5 µg/mL (≈ 3.97 µM)
C[C@H]1N[C@@H](CCCCCCCCCCC2=C[C@@H](CCCCCCCCCC[C@H]3CC[C@@H](O)[C@@H](C)N3)[C@@H]3CCCN3C2)CC[C@H]1O [JULIPROSOPINE] |  |  | inactive | 6.2 µg/mL (≈ 9.84 µM) | 2.4 µg/mL (≈ 3.81 µM) | 5 µg/mL (≈ 7.94 µM) | 4.7 µg/mL (≈ 7.46 µM) | 0.38 µg/mL (≈ 0.603 µM) | 5 µg/mL (≈ 7.94 µM) | 6 µg/mL (≈ 9.52 µM) | 1.5 µg/mL (≈ 2.38 µM) |  | 13 | 3.5 µg/mL (≈ 5.56 µM) | 23 | 1.25 µg/mL (≈ 1.98 µM) | 1.25 µg/mL (≈ 1.98 µM) | 0.9 µg/mL (≈ 1.43 µM) | 0.22 µg/mL (≈ 0.349 µM) | 0.75 µg/mL (≈ 1.19 µM) | IC50 (Candida albicans [5]): Not Active; MFC (Candida albicans [5]): inactive; MIC (Candida albicans [5]): inactive; Activity (Candida albicans [12]): Active; Activity (Aspergillus fumigatus [13]): Active; Activity (Cryptococcus neoformans [14]): Active; Activity [15]: Active; Activity (Staphylococcus aureus [16]): Active
N=C(N)c1ccc(OCCCCCOc2ccc(C(=N)N)cc2)cc1 [PENTAMIDINE] |  |  |  |  |  |  |  |  |  |  |  |  |  |  |  |  |  |  |  | 0.5 µg/mL (≈ 1.47 µM) | IC90 (Leishmania donovani): 2 µg/mL (≈ 5.87 µM)
C[C@@H]1N[C@H](CCCCCCCCCCc2cc(CCCCCCCCCC[C@@H]3CC[C@@H](O)[C@H](C)N3)c3[n+](c2)CCC3)CC[C@H]1O.[Cl-] [PROSOPILOSIDINE DIHYDROCHLORIDE] | inactive | 10 µg/mL |  |  |  |  |  |  |  | 3.5 µg/mL | 1.5 µg/mL | 2.5 µg/mL | >17.6 | 1.5 µg/mL | >11.1 |  |  |  | 0.43 µg/mL | 2.8 µg/mL | MFC (Candida albicans [5]): inactive; MIC (Candida albicans [5]; Candida albicans, ATCC 90028): 20 µg/mL; IC50 (Candida albicans [5]; [21]): 15 µg/mL; Activity (Candida albicans [12]): Active; Activity (Aspergillus fumigatus [13]): Active; MIC (Cryptococcus neoformans [7]): 2.5 µg/mL; Activity (Cryptococcus neoformans [14]): Active; MIC (Staphylococcus aureus [2]): 2.5 µg/mL; IC90 (Leishmania donovani): 8 µg/mL; IC50 (Vero [17]): Non-toxic; Activity [15]: Active; IC50 (Aspergillus fumigatus [10]): Not Active; MFC (Aspergillus fumigatus [10]): inactive; MIC (Aspergillus fumigatus [10]): inactive; Activity (Staphylococcus aureus [16]): Active
C[C@@H]1N[C@H](CCCCCCCCCCC2=C[C@@H](CCCCCCCCCC[C@@H]3CC[C@@H](O)[C@H](C)N3)[C@@H]3CCCN3C2)CC[C@H]1O [PROSOPILOSINE] | 20 µg/mL (≈ 31.7 µM) |  |  | 6 µg/mL (≈ 9.52 µM) | < 1.1 µg/mL | 5.7 µg/mL (≈ 9.05 µM) |  | 0.23 µg/mL (≈ 0.365 µM) | 5.6 µg/mL (≈ 8.89 µM) | 2 µg/mL (≈ 3.17 µM) | 0.8 µg/mL (≈ 1.27 µM) | 1.25 µg/mL (≈ 1.98 µM) | 24 | 1.5 µg/mL (≈ 2.38 µM) | 47 | 0.63 µg/mL (≈ 1 µM) | 0.63 µg/mL (≈ 1 µM) | 0.45 µg/mL (≈ 0.714 µM) | 0.12 µg/mL (≈ 0.19 µM) | 0.65 µg/mL (≈ 1.03 µM) | IC50 (Candida albicans [5]; [21]): 15 µg/mL (≈ 23.8 µM); IC50 (LLC-PK1): 1.9 µg/mL (≈ 3.02 µM)
